Published values gathered from unrelated publications.
Lines come from different studies, so protocols differ.
Cell line: OVCAR-5
Effect on: cell growth or viability

For `CC[C@@H]1C=CC(=O)O[C@@H]1C[C@@H](O)[C@H](C)[C@H](O)[C@@H](C)Cc1ccc(F)cc1`, the GI50 was 16.5 nM (MTT; 48 h).
`COc1ccccc1/C=C/C(=O)c1ccc(OC)c(S(N)(=O)=O)c1` has a GI50 of 2200 nM (SRB; 48 h).
`CCN1CCN(Cc2ccc(Nc3ncc(F)c(-c4cc(F)c5nc(C)n(C(C)C)c5c4)n3)nc2)CC1` has an IC50 of 2500 nM (CCK-8).
With `COc1ccc(-c2ccc(-c3ccc(C(=N)N)nc3)s2)cc1` the GI50 was 1670 nM (SRB).
The GI50 of `C/C=C/C[C@H](C)[C@@H](OC)[C@@H](C)[C@H](O)C[C@H]1OC(=O)C=C[C@H]1CC` is reported as 21.9 nM (MTT; 48 h).
For `COc1cc(-c2ccc(-c3ccc(C(=N)N)nc3)s2)cc(OC)c1OC`, the GI50 was 2100 nM (SRB).
`CC[C@@H]1C=CC(=O)O[C@@H]1C[C@@H](O)[C@H](C)[C@H](OC)[C@@H](C)Cc1ccc(F)cc1` gave a GI50 of 75.3 nM (MTT; 48 h).
The GI50 of `S=C([S][Au-][P+](CCCCCC[P+]([Au-][S]C(=S)n1cccn1)(c1ccccc1)c1ccccc1)(c1ccccc1)c1ccccc1)n1cccn1` is reported as 3630 nM.
`COc1ccc(C(=O)/C=C/c2cccc(Cl)c2)cc1S(N)(=O)=O` gave a GI50 of 1900 nM (SRB; 48 h).
`Cc1cc(C)n(C(=S)[S][Au][PH](CCCCCC[PH]([Au][S]C(=S)n2nc(C)cc2C)(c2ccccc2)c2ccccc2)(c2ccccc2)c2ccccc2)n1` gave a GI50 of 1210 nM.
With `COc1cccc(Oc2ccccc2NC(=O)CNC(=O)c2cccc3ccccc23)c1` the GI50 was 1120 nM (SRB; 48 h).
